# Compound activity deposited in PubChem BioAssay by several laboratories.
# Many of the other results were omitted from the sample, so hits are more common in it than they were.
# Avidin fluor = compound fluoresces at 488/530 nm on avidin beads; compound fluorescence 488/530 nm, flow cytometry; hits give high values; fluorescence (KMESF) at 10 µM; 0.38% of 220,000 active; in the data active means fluorescence above about 47
# ABCG2 inh = inhibitors of human ABCG2 transporter, ABCB1 counter-screen; inhibition, % at 6.6 µM; 0.1% of 190,000 active; IgMXP3 cells, JC-1 efflux, flow cytometry; Q9UNQ0;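 active means inhibition above 80%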;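 further: 0% = DMSO and 100% = nicardipine control wells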
# Target sequence (Q9UNQ0 whole entry, looked up): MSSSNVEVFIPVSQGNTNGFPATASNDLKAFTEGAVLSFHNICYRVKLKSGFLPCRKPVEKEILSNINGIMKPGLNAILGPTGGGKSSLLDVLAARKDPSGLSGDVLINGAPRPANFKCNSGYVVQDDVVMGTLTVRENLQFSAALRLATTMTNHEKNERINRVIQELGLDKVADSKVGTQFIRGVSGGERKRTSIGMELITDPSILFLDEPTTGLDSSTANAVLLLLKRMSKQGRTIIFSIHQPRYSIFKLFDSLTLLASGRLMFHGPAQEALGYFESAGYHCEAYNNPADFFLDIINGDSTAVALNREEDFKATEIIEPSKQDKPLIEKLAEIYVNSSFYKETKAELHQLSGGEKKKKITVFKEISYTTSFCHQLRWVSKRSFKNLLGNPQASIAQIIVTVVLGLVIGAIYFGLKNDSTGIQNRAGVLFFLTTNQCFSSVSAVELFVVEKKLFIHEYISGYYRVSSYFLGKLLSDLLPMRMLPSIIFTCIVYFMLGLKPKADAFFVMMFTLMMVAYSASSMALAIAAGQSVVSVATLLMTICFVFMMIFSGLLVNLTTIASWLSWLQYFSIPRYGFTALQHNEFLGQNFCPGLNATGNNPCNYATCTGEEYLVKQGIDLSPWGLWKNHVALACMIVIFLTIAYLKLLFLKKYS
#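 Incubation: cells with compound and JC-1, 10 min at 25 °C, rotating, no wash / Test system: IgMXP3 (ABCG2) plus far-red-tagged CCRF-Adr (ABCB1) cells / Compound dosing: one concentration, 6.6 µM final / Also added: JC-1 fluorescent substrate / Evaluation: efflux inhibition in percent versus controls / Detection: flow cytometry, 530 nm JC-1 signal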
# L major viab = reduces viability of Leishmania major promastigotes | 9% of 200,000 active | resazurin fluorescence viability | AID 1063 | inhibition, % at 10 µM;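 further: promastigotes grown with compound for 44 hours at 28 °C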
# PKD1 inh = inhibitors of human PKD1 kinase; Q15139; PKD1 kinase fluorescence polarization assay; 0.056% of 200,000 active; inhibition, % (concentration not given with the values)
# ABCB1 inh = inhibitors of human ABCB1 transporter, ABCG2 counter-screen; CCRF-Adr cells, JC-1 efflux, flow cytometry; inhibition, % at 6.6 µM; 0.067% of 190,000 active; in the data active means inhibition above about 40%;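 further: 0% = vehicle and 100% = reference inhibitor; higher value means more JC-1 retained so stronger ABCB1 efflux block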
# GSH fluor = compound fluoresces at 488/530 nm on GSH beads; GSH beads flow cytometry, compound fluorescence 488/530 nm; hits give high values; 0.25% of 190,000 active; fluorescence (KMESF) at 10 µM; in the data active means fluorescence above about 89;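 further: glutathione beads carrying GST-tagged Bcl family fusion proteins plus one bare bead set; values are compound well signal with DMSO vehicle wells as background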
# Active calls of the source: *; x = no result shown; + = active, no number. Unless noted, no stated cut-off is given here; in the data, active means inhibition above about 50%; inactive means the rest.
SMILES,Avidin fluor,ABCG2 inh,L major viab,PKD1 inh,ABCB1 inh,GSH fluor
COc1ccc2c3c(c(=O)oc2c1OCC(=O)O)CCCC3,14,2,61*,-3,1,11
COc1cccc(CNC(=O)CN(c2cc(C)cc(C)c2)S(=O)(=O)c2c(C)noc2C)c1,7,2,65*,-4,2,23
O=C(N/N=C/c1cc([N+](=O)[O-])ccc1N1CCNCC1)c1ccc([N+](=O)[O-])cc1,15,1,86*,-7,0,20
COc1ccc(-n2cnnc2SCC(=O)NC2CCCc3ccccc32)cc1 (configuration not stated),9,0,69*,2,3,5
Cn1c(=O)oc2cc(S(=O)(=O)NCc3ccco3)ccc21,7,2,-10,2,0,28
COc1ccccc1C1(CCNS(=O)(=O)c2ccc(C)cc2)CCOC(C(C)C)C1 (configuration not stated),24,29,83*,8,5,10
Cc1ccc2nc(NC(=O)c3ccc(S(=O)(=O)N4CCCc5ccccc54)cc3)sc2c1,6,-20,98*,-10,-1,5
CCN(CCCNC(=O)COc1cc(=O)n(CC)c2ccccc12)c1ccccc1,28,8,53*,-13,1,24
CCOc1ccc(N2C(=O)C(c3ccccc3)=C(c3nc4ccccc4s3)C2NC(C)=O)cc1 (configuration not stated),12,9,51*,-4,4,24
Cc1cccc(CN2CCN(C(=O)CCl)CC2)c1,10,2,100*,-11,0,11
Cc1onc(-c2c(Cl)cccc2Cl)c1C(=O)N=C(N)N1CC(C)OC(C)C1 (configuration not stated),9,x,x,x,x,x
CCCCn1c(SCC(=O)N2CC(C)CC(C)C2)nc2cc(S(N)(=O)=O)ccc21 (configuration not stated),6,4,4,-14,0,262*
CC1CN(S(=O)(=O)c2ccc(C(=O)Nc3nnc(-c4ccccn4)o3)cc2)CC(C)O1 (configuration not stated),-2,4,0,0,0,11
CC(Oc1ccc(Cl)cc1Cl)C(=O)Nc1ccncc1 (configuration not stated),10,7,3,-9,1,36
Cc1nc(Cl)c2c(n1)N(CC(N)=O)C(=O)CO2,3,1,-6,4,0,9
O=C(Cn1cc(S(=O)(=O)N2CCN(c3ccccc3F)CC2)c2ccccc2c1=O)NCCCN1CCCCCC1,8,-2,3,-5,-1,15
CCn1nc(C)c(CN2CCCC(CO)(Cc3cccc(Cl)c3)C2)c1C (configuration not stated),9,1,53*,0,0,10
N#Cc1ccc(C(=O)Nc2cc(S(=O)(=O)N3CCCC3)ccc2OCC(F)(F)F)cc1,13,9,59*,-10,-1,9
CCOC(=O)N1CCC(NCCNC(=O)c2ccc(Cl)cc2)CC1,15,0,91*,-1,0,37
CC1CCCN(CCCOc2ccccc2-c2ccccc2)C1 (configuration not stated),5,1,94*,0,3,22
CSc1nc(C)nc(N/C=C(\C#N)S(=O)(=O)c2ccccc2Cl)n1,7,x,x,x,x,x
COc1ccc(C(CC(=O)O)NC(=O)COc2cc(C)ccc2C)cc1OC (configuration not stated),5,5,1,10,1,11
Cc1ccc(C(=O)NCC(=O)OCC(=O)/C=C2\N(C)c3ccccc3C2(C)C)cc1C,6,3,4,-1,0,11
COc1ccccc1N(Cc1ccccc1)S(=O)(=O)c1cccc(C(=O)Nc2ccc(C(C)=O)cc2)c1,13,3,75*,-6,1,9
COc1ccc(N=C(c2ccccc2)c2c(C)[nH]n(-c3ccccc3)c2=O)c(OC)c1,8,x,x,x,x,x
SMILES,Avidin fluor,ABCG2 inh,L major viab,PKD1 inh,ABCB1 inh,GSH fluor
Cc1ccc(NC(=S)NCCCN2CCOCC2)cc1,17,14,78*,-10,1,3
Cc1cc(SCC(=O)c2cccs2)nc2ccccc12,15,2,-1,0,0,14
O=C(COC(=O)CNS(=O)(=O)c1cccc(Br)c1)NC(=O)Nc1ccc2c(c1)OCCO2,6,-1,-3,-7,-1,10
O=C(Nc1ccc2c(c1)OCO2)C1CCN(C(=O)c2ccc([N+](=O)[O-])cc2)CC1,23,0,-4,-4,0,14
Cc1ccc(S(=O)(=O)N(C)C)cc1NC(=S)NC12CC3CC(CC(C3)C1)C2,13,2,78*,-5,1,19
O=C(COC(=O)CNC(=O)c1ccc(Cl)cc1Cl)Nc1ccc(N2CCOCC2)cc1,11,8,-6,1,2,11
Cc1ccc(S(=O)(=O)N2CCC[C@H]2C(=O)OC(C)C(=O)Nc2ncc(Cl)cc2Cl)cc1 (some centres not stated),12,2,-2,1,2,24
CCOC(=O)C1(CCOC)CCN(Cc2nc(-c3cccs3)oc2C)CC1,3,8,2,-8,1,10
CCOC(=O)c1cnc2c(-c3ccccc3OC)c(C)nn2c1C,11,12,-4,1,2,14
COc1ccc(N/C=C/C(=C(C#N)C#N)N(C)C)cc1,5,-1,0,-2,1,9
CCOC(=O)c1cn2c3c(c(F)c(F)cc3c1=O)SC(N1CCOCC1)=N2,x,x,12,-12,x,x
O=C(O)c1ccc(NC(=S)NC(NC(=O)c2ccco2)C(Cl)(Cl)Cl)cc1 (configuration not stated),12,0,-3,-8,0,52
COc1cccc(C(=O)Oc2c(Br)cc(Br)cc2/C=N/NC(=O)c2cc(C)[nH]n2)c1,9,0,78*,4,0,30
N#CC1=C(N)N(c2ccc(Oc3ccccc3)cc2)C(=O)C1,20,1,91*,-13,0,25
N#Cc1ccc(C(=O)Nc2ccc([N+](=O)[O-])cc2)c(F)c1,10,3,-6,0,0,10
O=C(CSc1c2c(nc3cc(Cl)ccc13)CCCC2)NCc1ccco1,38,2,39,-4,1,20
N=c1c2c(-c3ccccc3)c(-c3ccccc3)n(Cc3ccco3)c2ncn1CCN1CCOCC1,18,3,100*,-17,1,13
COc1ccc(N2CCN(C(CNC(=O)c3ccc4c(c3)OCO4)c3cccnc3)CC2)cc1 (configuration not stated),26,7,90*,1,1,10
CCN(CC)c1ccc(NC(=O)c2cccc(C)c2)cc1S(=O)(=O)Nc1ccccc1OC,9,-1,97*,2,-1,10
O=C(O)c1ccc(-c2nc(-c3ccccc3)c(-c3ccccc3)[nH]2)cc1,13,-13,89*,-8,0,6
COc1ccc(C2NCCc3c2[nH]c2ccccc32)cc1COc1ccc(F)cc1 (configuration not stated),20,-2,100*,6,0,15
O=C1C(N2CCOCC2)=C(n2nnc3ccccc32)C(=O)c2ccccc21,9,2,100*,0,1,40
